Laboratory results from ChEMBL document CHEMBL3046214, “Friedelane triterpenes from Celastrus vulcanicola as photosynthetic inhibitors” (J Agric Food Chem, 2010).
The source made the active and inactive calls. The rule behind the calls is not given here.

Legend:
Lolium perenne [1] = test: Inhibition of photosynthetic efficiency in Lolium perenne (perennial ryegrass) assessed as effect on OJIP transients at 200 uM measured 72 hr post compound application; assay type: functional, organism-based
Outline: (§1)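 Greenhouse L. perenne sprayed 18 days after emergence (20 mM DMSO stock diluted into 0.05% Tween-20; vehicle-sprayed controls). Leaves dark-adapted 15 min, then excited with 3000 μmol photons m-2 s-1 red light (650 nm) from three LEDs. OJIP transients recorded at room temperature with a Handy PEA. PI(abs) and other parameters are shown on radar plots normalized to control.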

Lolium perenne [2] = test: Effect on photosynthetic efficiency in Lolium perenne (perennial ryegrass) assessed as increase in OJIP transients at 100 uM measured 72 hr post compound application; assay type: functional; outline: as §1
Lolium perenne [3] = test: Inhibition of photosynthetic efficiency in Lolium perenne (perennial ryegrass) at 200 uM measured 24 to 72 hr post compound application; assay type: functional; outline: as §1
Lolium perenne [4] = test: Inhibition of photosynthetic efficiency in Lolium perenne (perennial ryegrass) assessed as effect on OJIP transients at 100 uM measured 24 to 48 hr post compound application; assay type: functional, organism-based; outline: as §1
Spinacia oleracea [5] = test: Effect on photosynthesis efficiency in Spinacia oleracea (spinach) leaves freshly lysed chloroplasts assessed as change in chlorophyll a fluorescence at 150 to 450 uM; assay type: functional
Outline: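 Freshly lysed spinach thylakoids (20 μg Chl) were placed on filter paper with a dot-blot apparatus and dipped in 3 mL basal electron transport medium without MV, containing compound. After 5 min dark adaptation, fluorescence was excited with 3000 μmol m-2 s-1 650 nm LED light (2 s pulse) at room temperature. Wt = (Ft−F0)/(FJ−F0), difference from control used for K-band; five replicates.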

Spinacia oleracea [6] = test: Increase in Magnesium-transporting ATPase activity in Spinacia oleracea (spinach) leaves chloroplasts thylakoids at 200 uM
Outline: (§2)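 Spinach chloroplasts were isolated in 350 mM sorbitol, 5 mM ascorbate, 20 mM MES pH 6.5, centrifuged at 3000g for 60 s, washed, and resuspended in 35 mM HEPES pH 7.6. Light-triggered Mg2+-ATPase activity of thylakoid membranes was measured as released inorganic phosphate. Ammonium chloride served as positive control.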

Spinacia oleracea [7] = test: Increase in Magnesium-transporting ATPase activity in Spinacia oleracea (spinach) leaves chloroplasts thylakoids at 300 uM; outline: as §2
Spinacia oleracea [8] = test: Inhibition of uncoupled electron transport from water to MV in Spinacia oleracea (spinach) leaves chloroplasts at 50 to 300 uM using Clark type electrode system based method; assay type: functional, organism-based
Outline: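 Water-to-MV electron transport measured with a Clark electrode in the basal medium (20 μg Chl/mL, 50 μM MV, 15 mM tricine-KOH pH 8.0, 1 min illumination), with 6 mM NH4Cl added as uncoupler.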

Spinacia oleracea [9] = test: Inhibition of basal electron transport from water to MV in Spinacia oleracea (spinach) leaves chloroplasts at 50 to 300 uM using Clark type electrode system based method; assay type: functional, organism-based
Spinacia oleracea [10] = test: Inhibition of phosphorylating noncyclic electron transport from water to MV in Spinacia oleracea (spinach) leaves chloroplasts at 50 to 300 uM using Clark type electrode system based method; assay type: functional
Outline: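 Clark-electrode measurement of water-to-MV electron flow in the basal medium (sorbitol, KCl, MgCl2, 0.5 mM KCN, 50 μM MV, 15 mM tricine-KOH pH 8.0; 20 μg Chl/mL; 1 min light), with 1 mM ADP and 3 mM KH2PO4 added.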

Spinacia oleracea [11] = test: Inhibition of photophosphorylation in Spinacia oleracea (spinach) leaves chloroplasts by titrimetry; assay type: functional; settings: read-out: I50
Outline: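 Intact spinach chloroplasts (20 μg Chl/mL) were osmotically broken in 3 mL of weakly buffered medium: 100 mM sorbitol, 10 mM KCl, 5 mM MgCl2, 0.5 mM KCN, 1 mM tricine-KOH pH 8.0, 50 μM MV and 1 mM ADP. ATP synthesis was taken from the medium alkalization rate in the linear part of illumination, calibrated by HCl back-titration, as μmol ATP (mg Chl)-1 h-1. I50 was obtained from concentration-activity plots; three replicates.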

Spinacia oleracea [12] = test: Increase in Magnesium-transporting ATPase activity in Spinacia oleracea (spinach) leaves chloroplasts thylakoids at 100 uM; outline: as §2
Physalis ixocarpa [13] = test: Effect on biomass production in Physalis ixocarpa assessed as plant dry weight at 200 uM measured 14 days post compound application relative to untreated control; assay type: functional
Outline: (§3)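 Greenhouse-grown plants (pots, watered daily, 25 to 30 °C) of similar size, sprayed at 15 (P. ixocarpa) or 18 (L. perenne) days after emergence. Compound taken from a 20 mM DMSO stock into aqueous 0.05% w/v Tween-20; controls were sprayed with water containing the same DMSO and Tween-20. Plants harvested at ground level, oven-dried at 65 °C to constant weight, then weighed.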

Physalis ixocarpa [14] = test: Effect on biomass production in Physalis ixocarpa assessed as plant dry weight at 100 uM measured 14 days post compound application relative to untreated control; assay type: functional; outline: as §3
Lolium perenne [15] = test: Effect on biomass production in Lolium perenne (perennial ryegrass) assessed as plant dry weight at 100 uM measured 14 days post compound application relative to untreated control; assay type: functional; outline: as §3
Lolium perenne [16] = test: Effect on biomass production in Lolium perenne (perennial ryegrass) assessed as plant dry weight at 200 uM measured 14 days post compound application relative to untreated control; assay type: functional; outline: as §3
Physalis ixocarpa [17] = test: Inhibition of photosynthetic efficiency in Physalis ixocarpa intact leaves assessed as increase in chlorophyll a fluorescence transients at 100 uM measured 72 hr post compound application; assay type: functional, organism-based
Outline: (§4)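 P. ixocarpa plants sprayed 15 days after emergence (greenhouse, 25-30 °C; 20 mM DMSO stock diluted into 0.05% Tween-20; vehicle-sprayed controls). Leaves dark-adapted 15 min, then excited with 650 nm red LED light at 3000 μmol photons m-2 s-1. Chl a OJIP transients recorded with a Handy PEA at room temperature. PI(abs) is normalized to control; K-, J- and I-bands come from variable fluorescence difference curves; five replicates.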

Physalis ixocarpa [18] = test: Inhibition of photosynthetic efficiency in Physalis ixocarpa intact leaves assessed as reduction in PI(abs) level at 200 uM measured 48 hr post compound application; assay type: functional; outline: as §4
Physalis ixocarpa [19] = test: Inhibition of photosynthetic efficiency in Physalis ixocarpa intact leaves assessed as reduction in chlorophyll a fluorescence transients at 200 uM measured 48 hr post compound application; assay type: functional; outline: as §4
Physalis ixocarpa [20] = test: Inhibition of photosynthetic efficiency in Physalis ixocarpa intact leaves assessed as increase in chlorophyll a fluorescence transients at 100 uM measured 48 hr post compound application; assay type: functional; parameters: scale not given: the % may be the effect or the level left; outline: as §4
Physalis ixocarpa [21] = test: Inhibition of photosynthetic efficiency in Physalis ixocarpa intact leaves assessed as reduction in PI(abs) level at 100 uM measured 48 hr post compound application; assay type: functional; outline: as §4
Physalis ixocarpa [22] = test: Inhibition of photosynthetic efficiency in Physalis ixocarpa intact leaves assessed as effect on OJIP transients at 100 uM measured 24 hr post compound application; assay type: functional, organism-based; outline: as §4
Lolium perenne [23] = test: Effect on photosynthetic efficiency in Lolium perenne (perennial ryegrass) assessed as increase in PI(abs) transients at 100 uM measured 72 hr post compound application; assay type: functional; outline: as §1

`C[C@H]1[C@@H](O)CC[C@@H]2[C@]1(C)CC[C@H]1[C@@]2(C)CC[C@@]2(C)[C@@H]3CC(C)(C)CC[C@]3(C)CC[C@]12C` [EPIFRIEDELINOL] was tested, and the inhibition (Lolium perenne [1]) was “inactive”, the Activity (Lolium perenne [2]) was 20% and the inhibition at 200 µM (Lolium perenne [3]) was 12%. For the same molecule, the inhibition (Lolium perenne [4]) was “inactive”, the Activity (Spinacia oleracea [5]) was “Active” and the Activity (Spinacia oleracea [6]) was 112%. For the same molecule, the Activity (Spinacia oleracea [7]) was 123%, the inhibition (Spinacia oleracea [8]) was “inactive” and the inhibition (Spinacia oleracea [9]) was “inactive”. The inhibition (Spinacia oleracea [10]) was “inactive”, the IC50 (Spinacia oleracea [11]) was 82 µM and the Activity (Spinacia oleracea [12]) was 110%. The Activity (Physalis ixocarpa [13]) was 101.3%, the Activity (Physalis ixocarpa [14]) was 23.2% and the Activity (Lolium perenne [15]) was 79.6%. The Activity (Lolium perenne [16]) was 91.2%, the Activity (Physalis ixocarpa [17]) was “Active” and the inhibition at 200 µM (Physalis ixocarpa [18]) was 15%. It also gave an inhibition at 200 µM (Physalis ixocarpa [19]) of 10%, an Activity (Physalis ixocarpa [20]) of 10% and an inhibition at 100 µM (Physalis ixocarpa [21]) of 40%. The inhibition (Physalis ixocarpa [22]) was “inactive” and the Activity (Lolium perenne [23]) was 10%.
